# From PubChem BioAssay
# Beta cell apopt = inhibitors of cytokine-induced beta cell apoptosis, primary screen, luminescence. protection from apoptosis, % (concentration not given with the values). INS-1E cytokine-induced death, ATP luminescence, 48 h; percent of positive-control rescue, neutral wells zero. 300,000 tested, 0.8% active;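 active = Every replicate reaches about 75%, or at least half do and their mean reaches it too, limit read from the data; inconclusive = At least half of replicates reach the limit but their mean does not; inactive = Under half of replicates reach the limit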;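 also: higher means more ATP so stronger rescue from cytokine killing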
# PfHsp90 set2 = growth inhibition of PfHsp90-expressing yeast, primary screen, antimalarial PfHsp90 inhibitor project, S. cerevisiae, BacTiter-Glo luminescence, single point, set 2; BacTiter-Glo ATP, 48 h; yeast lacking PDR1 and PDR3 efflux regulators; 310,000 tested, 0.32% active; inhibition, % at 9.4 µM;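 active = every replicate shows inhibition above about 80%, whatever the replicate mean, limit read from the data; inconclusive = mean inhibition reaches the set limit but some replicate falls short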
# T cruzi repl = inhibitors of intracellular T. cruzi growth, primary screen, luminescence, NIH3T3 host cells; 300,000 tested, 1.4% active; inhibition, % (concentration not given with the values); T. cruzi beta-gal in NIH3T3, 90 h;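 active = mean inhibition across valid replicates above about 55%, limit read from the data; inconclusive = mean below that limit but half or more replicates reach it; inactive = mean below it, under half of replicates reach it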;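 also: signal also drops with host cell toxicity which is not excluded here; higher percent means less beta-gal luminescence so fewer parasites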
#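 System: NIH/3T3 fibroblasts plus reporter T. cruzi. Medium: DMEM plus 2% FBS. Probe or stimulus: 5000 reporter trypomastigotes per well. Compound: single 50 nL compound addition per well in DMSO. Incubation: co-culture of at least 90 h after 3 h attachment. Detection: GalScreen β-gal luminescence, detergent lysis, 60 min. Evaluation: parasite load inhibition, %.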
# HIF act = HIF pathway transcriptional activators, primary screen, cell-based, U2OS HRE-luciferase, luminescence. U2OS HRE-luciferase reporter; normalized: DMSO 0%, desferrioxamine 100%. activation, % at 7.5 µM (by protocol). 300,000 tested, 0.32% active;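 active = mean activation of at least 10% of the iron chelator positive control signal, with at least half of replicates also reaching 10%; inconclusive = mean and replicate majority disagree about reaching 10%; inactive = mean and most replicates under 10%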
# CSC inhib = cancer stem cell viability inhibitors, primary screen, luminescence; inhibition, % at 7.5 µM; cancer stem cell-like cells viability; 300,000 tested, 1.1% active; AID 2717, 2010; in the data active = inhibition above about 75%; inconclusive = no clear call, values can overlap the other calls; tested in HMLE shEcad cells
# SKKanGAS inh = S. pyogenes SKKanGAS growth inhibitors in kanamycin, primary screen, streptokinase expression inhibitor project, SKKanGAS strain, BacTiter-Glo luminescence. 6 h. inhibition, % at 7.5 µM. 300,000 tested, 1.3% active;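 active = mean replicate score, as percent of positive control median, at least 50; inconclusive = mean below 50 but one replicate at or above 50; inactive = mean and every replicate below 50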;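 also: strain carries kanamycin resistance gene driven by streptokinase promoter and grows in 40 µg/ml kanamycin; loss of luminescence reflects streptokinase promoter inhibition or plain growth inhibition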
# A number is an active result; . = inactive; ? = inconclusive; / = not tested or not shown. The list is not random: actives were taken first. Their share in the collection is about 3.6%.
SMILES,Beta cell apopt,PfHsp90 set2,T cruzi repl,HIF act,CSC inhib,SKKanGAS inh
O=C(COC(=O)c1cc[n+]([O-])cc1)Nc1ccc([N+](=O)[O-])cc1Cl,.,.,.,.,.,.
COc1cccc(CNC(=O)CCC2CCCN(Cc3cc4ccccc4o3)C2)c1 (stereo not drawn),.,.,62,.,.,.
Cc1ccc2c(=O)[nH]c(Nc3nc(C)cc(-c4ccccc4)n3)nc2c1,.,.,.,.,.,89.0
CCS(=O)(=O)c1ncc(Cl)c(C(=O)Nc2ccc(S(=O)(=O)N3CCC(C)CC3)cc2)n1,108,.,62,/,118,.
CC(C)C(NC(=O)c1c(F)cccc1F)C(=O)N1CCN(S(=O)(=O)c2ccc(F)cc2)CC1 (stereo not drawn),.,.,/,/,/,/
COc1nnc(-c2ccccc2)s1,.,.,.,.,.,.
O=C(COC(=O)CNS(=O)(=O)c1c(F)cccc1F)NC(=O)NC1CCCCC1,.,.,/,/,.,/
O=[N+]([O-])c1ccc(S(=O)(=O)N2CCN(c3ccnc4cc(Cl)ccc34)CC2)cc1,.,.,60,.,.,.
Cc1ccc(NC(=S)NCCC(c2ccccc2)c2ccccc2)c(C)c1,.,.,.,.,.,65.8
O=C(c1cc(COc2ccc(F)cc2Cl)on1)N(Cc1ccncc1)CC1CCCO1 (stereo not drawn),.,.,70,.,.,.
CC(CN1CCC(n2nccc2NC(=O)CCCc2ccccc2)CC1)c1ccccc1 (stereo not drawn),.,.,.,.,.,.
COc1ccc(-c2nc(N)ncc2-c2ccc(OC)c(OC)c2)c(O)c1,.,.,.,.,.,.
CC(C)C[C@H](NC(=O)c1nc[nH]c1C(=O)NCc1ccccc1)C(=O)OCc1ccccc1,.,.,.,.,.,54.1
COC(=O)c1cc(=O)n(CCc2ccccc2F)c(=Nc2ccc(F)c(Cl)c2)s1,76,.,.,.,122,.
COc1cc(NS(=O)(=O)c2ccc(N/C=C(\C#N)c3nc4cc(Cl)ccc4o3)cc2)nc(OC)n1,.,.,.,.,95,.
COc1ccc(Cl)cc1Nc1nc(-c2sc(NC(=O)CC(C)C)nc2C)cs1,.,.,.,.,.,.
Cc1cc(=O)n(C(C)c2ccccc2)n1C(C)c1ccccc1 (stereo not drawn),/,.,/,/,/,/
CCCC(=O)Nc1ccc(C(=O)NNC(=S)NC(=O)c2cccs2)cc1,/,.,.,.,.,.
Nc1nc(Cl)cc(NCCc2ccc(O)cc2)n1,.,.,.,.,.,.
CC(=O)c1cc(CN2CCN(Cc3ccc(C)cc3)C(CCO)C2)cs1 (stereo not drawn),.,.,.,.,.,.
COc1ccccc1C(=O)c1cc2ccc(O)cc2oc1=O,.,.,.,.,.,.
CN(CC(=O)Nc1ccc(S(=O)(=O)N2CCCC2)cc1)Cc1c(F)cccc1Cl,.,.,.,.,.,.
Oc1ccc(Cl)cc1C1=NNC(c2cccs2)C1 (stereo not drawn),.,.,.,.,.,61
CCOC(=O)c1ccc(NC(=O)CCS(=O)(=O)Cc2ccccc2)cc1,.,.,.,.,.,.
COc1ccc(-c2cc(-c3ccccc3)c(C#N)c(SCC(=O)Nc3ncc(C)s3)n2)cc1,/,.,56,.,/,.
SMILES,Beta cell apopt,PfHsp90 set2,T cruzi repl,HIF act,CSC inhib,SKKanGAS inh
Cc1ccc(NCC(=O)N/N=C\c2ccc([N+](=O)[O-])o2)cc1,.,.,.,.,.,.
CC(CNC(=O)COC(=O)c1ccco1)c1ccccc1 (stereo not drawn),.,.,/,/,.,/
Cc1ccc(/C=[N+](\[O-])c2ccc(N(C)C)cc2)c2nsnc12,/,108.6,.,.,/,.
S=C(NCCc1ccc(Cl)cc1)NC1CC1,.,.,.,.,.,.
COc1ccccc1CN1CCc2c([nH]c3ccccc23)C1,.,.,.,.,.,.
CCCCN(C)CC(O)Cn1cc(/C=C/C(=O)c2ccc(OCC)cc2)c2ccccc21 (stereo not drawn),.,/,59,.,99,.
COc1cccc(N=Nc2ccc3cccnc3c2O)c1,90.3,103.9,.,.,90.0,117.6
O=C(C1=C[C@H](c2ccc(C(F)(F)F)cc2)C[C@H](OCc2ccc(CO)cc2)O1)N1CCN(Cc2ccc3c(c2)OCO3)CC1,.,/,65,.,80,.
O=C(NC(=S)NCc1ccc(Cl)cc1)c1ccco1,.,.,/,/,.,/
S=C(Nc1ccc(Cl)cc1)Nc1cccc2cnccc12,91.1,.,.,.,.,.
O=C(CN1CCCc2ccccc21)N/N=C/c1ccccc1O,99,.,.,.,.,.
NS(=O)(=O)c1ccc(CCNC(=O)C2CCN(S(=O)(=O)c3ccc(Br)s3)CC2)cc1,.,.,.,.,.,.
Cc1cc(Cl)ccc1OCC(=O)Nc1cccnc1,.,.,.,.,.,.
O=C(Nc1ccccc1)C1=C(c2ccccc2)S(=O)(=O)CCS1(=O)=O,/,.,69,.,/,.
CCOc1ccc(Cl)cc1S(=O)(=O)n1cnc2cc(C)c(C)cc21,.,.,.,.,.,52
Cc1ccc(SCCNC(=S)Nc2ccc(C)cc2C)cc1,.,.,57.5,.,.,.
Cc1nc(NC(=O)c2ccco2)sc1-c1csc(Nc2ccc(Cl)cc2)n1,.,.,.,.,91.4,.
CC1=CN(S(=O)(=O)c2ccc(C)cc2)C[C@@H]2[C@H]3CC[C@H](C3)[C@H]12,/,.,/,/,/,/
CC(C)=CCc1c(O)ccc(C(=O)Cc2ccccc2)c1O,.,.,.,.,97,.
Cc1cccc(NC(c2ccc(C)s2)c2ccc3ccc(C)nc3c2O)n1 (stereo not drawn),/,.,?,.,/,77
Cc1ccc(C(=O)NC(=S)Nc2ccc(Oc3ccc(Cl)cc3)cc2)cc1,.,.,65,.,.,.
COC(=O)CCN(C(=O)c1ccc([N+](=O)[O-])cc1)c1ccccn1,.,.,.,.,.,.
Cc1cc([N+](=O)[O-])cc(/C=N/n2c(C)nc3ccccc3c2=O)c1O,.,.,.,.,.,72
O=C(c1ccc([N+](=O)[O-])o1)N1CCN(c2nc3ccc(F)cc3s2)CC1,.,/,.,.,.,.
CC1(C)C[C@@H]2C[C@@](C)(CN2C(=O)c2cc(COc3cccc(C(F)(F)F)c3)on2)C1,104,.,.,.,96,.
SMILES,Beta cell apopt,PfHsp90 set2,T cruzi repl,HIF act,CSC inhib,SKKanGAS inh
COc1ccc(CNC(=O)C2CCN(c3cc(C(=O)Nc4cccc(OC)c4)ccn3)CC2)cc1,.,.,.,.,.,.
COc1ccc2cc(C(=O)C3CCCN(C(=O)Cc4c(C)noc4C)C3)ccc2c1 (stereo not drawn),.,.,.,.,.,.
COc1nc(Nc2nc3ccccc3c(=O)[nH]2)nc2ccc(C)cc12,97.1,.,58.3,.,125.5,85.2
Cc1sc2ncnc(N/N=C/c3ccc(O)cc3)c2c1C,.,.,.,.,.,.
CCOc1ccc2c3c(c(=O)oc2c1OCC)CCCC3,/,/,.,.,.,.
CCn1c(SCC(=O)Nc2cc(C)on2)nc2sc3c(c2c1=O)CCCC3,82,.,.,.,.,.
